Source: PubChem BioAssay
An excerpt weighted towards active compounds, which were near 1.6% of everything screened.
TAG inh: reduces triacylglycerol accumulation in H9c2 cells; actives 0.66% (n = 230,000); Nile Red lipid (TAG) fluorescence; cells loaded with 200 µM oleic acid; AID 651582; inhibition, % at 12.5 µM;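 active = pattern-corrected inhibition of lipid staining of at least 50% with the nuclear-stain viability signal not falling by more than 50%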;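 also: 0% = DMSO wells and 100% = triacsin C control wells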
A1 inh: inhibitors of the anti-apoptotic protein A1, read as caspase activation; MEF A1-2A-BIM cells, Caspase-Glo 3/7 luminescence, 3 h; percent of clofoctol response, vehicle zero; caspase activation, % (no concentration beside the values); actives 0.066% (n = 330,000);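 active = over half of replicate activation scores above 10%, or exactly half above 10 with the replicate mean above 10; inconclusive = replicate mean below 10 yet half the replicates above 10; inactive = over half of replicates below 10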
SR-BI uptake up: activators of SR-BI mediated HDL lipid uptake | CHO ldlA[mSR-BI] cells, DiI-HDL uptake fluorescence, 3 h; 100 = double the neutral-control signal | activation, % at 12.5 µM | actives 0.096% (n = 320,000);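 active = mean replicate activation of at least 60% and every replicate at or above 60%; inconclusive = mean or all-replicate condition met, but not both; inactive = mean below 60% and not all replicates reaching 60%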;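 also: 0% = median plate neutral-control signal and 100% = twice that signal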
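Test system: SR-BI-overexpressing, LDLR-lacking CHO cells; Also added: labelled HDL, 10 µg/mL; Measured by: bottom-read cell fluorescence after medium removal, ex 550/em 595 nm; Timing: 3 h uptake period with compound, 37 °C; Buffer or medium: F12, 0.5% BSA, 25 mM HEPES; Doses: single compound concentration, delivered by pin transfer.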
SR-BI HDL uptake: blocks mouse SR-BI lipid uptake from DiI-HDL; Q61009; ldlA[mSR-BI] CHO cells, DiI-HDL uptake fluorescence, 3 h; AID 488896; inhibition, % at 12.5 µM; actives 0.96% (n = 320,000);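 active = mean replicate inhibition of at least 70% and a set share of replicates each scoring 70 or more; inconclusive = meets just one of the two criteria; inactive = fails both criteria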;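 also: 0% = median of neutral control wells and 100% = median of positive control wells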
Target sequence (Q61009 whole entry, looked up): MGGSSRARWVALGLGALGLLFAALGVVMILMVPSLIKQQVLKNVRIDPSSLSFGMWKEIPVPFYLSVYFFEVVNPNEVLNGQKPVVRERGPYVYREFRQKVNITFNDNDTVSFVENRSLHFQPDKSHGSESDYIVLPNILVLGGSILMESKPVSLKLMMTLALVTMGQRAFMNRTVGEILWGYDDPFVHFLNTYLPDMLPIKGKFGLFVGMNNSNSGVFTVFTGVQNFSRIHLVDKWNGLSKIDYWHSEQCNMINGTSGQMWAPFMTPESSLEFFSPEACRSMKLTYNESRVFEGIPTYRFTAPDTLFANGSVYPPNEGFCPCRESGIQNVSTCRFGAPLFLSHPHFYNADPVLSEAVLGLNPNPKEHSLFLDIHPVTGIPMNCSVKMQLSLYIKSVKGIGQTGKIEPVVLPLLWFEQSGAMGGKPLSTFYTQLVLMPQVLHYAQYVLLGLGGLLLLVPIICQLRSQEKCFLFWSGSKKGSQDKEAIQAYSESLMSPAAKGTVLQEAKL
Vif inh: inhibitors of HIV Vif | inhibition, % at 7.49 µM | AID 602346 | HEK293T cells, Vif self-association by quenched fluorescence, imaging, 24 h | actives 0.35% (n = 340,000); in the data active = inhibition above about 50%, passing the limit was not always enough; inconclusive = no clear call, values can overlap the other calls; inactive = below about 31%
* marks the source's active call; other numbers are inactive results; ? = inconclusive; nt = no result given.

SMILES | TAG inh | A1 inh | SR-BI uptake up | SR-BI HDL uptake | Vif inh
COc1cc(NC(=O)c2ccc(Cl)cc2Cl)ccc1-c1cc2ccccc2oc1=O | nt | 4 | -84 | 84* | 24
CCCOC(=O)C[N+](C)(C)CCOC1CC2CCC1(C)C2(C)C (configuration not stated) | -14 | 0 | 10 | -10 | 63*
COc1c(F)c(F)c(C(=O)Nc2ccc(NC(=O)c3ccco3)cc2)c(F)c1F | 46 | 1 | -74 | 74* | -22
Cc1ccc(C2=NS(=O)(=O)N(C)C(C(=O)Nc3cc(C)n(CC(=O)N4CCC(C)CC4)n3)=C2)cc1 | nt | -2 | -86 | 86* | -3
COCCNCC(=O)Nc1nc(C)cs1 | 4 | nt | 14 | -14 | 59*
O=C(Nc1cccc(NC(=O)c2c(F)cccc2F)n1)c1c(F)cccc1F | nt | -1 | -61 | 61 | -12
COc1ccccc1/C=C/C(=O)Nc1cccc(S(=O)(=O)N2CCOCC2)c1 | 46 | nt | -85 | 85* | -13
O=C(Cc1cccc2ccccc12)NCCc1ccccc1 | nt | 0 | 11 | -11 | -4
CCN(CC)C(=O)C(=O)Nc1ccc(F)c(Cl)c1 | 11 | -1 | -2 | 2 | 7
CCCNC(=S)Nc1cc2oc3ccccc3c2cc1OC | nt | 0 | -89 | 89* | 1
CCOc1ccccc1NC(=O)Cn1nnc(C(=O)NCc2ccco2)c1N | 66* | 1 | 7 | -7 | nt
Cc1ccccc1C(=O)Nc1cccc(NC(=O)c2ccc(F)cc2)c1 | nt | 0 | -79 | 79* | -2
CC(Oc1cccc2cccnc12)C(=O)N/N=C/c1ccc2c(c1)OCO2 (configuration not stated) | nt | 0 | nt | nt | -6
O=[N+]([O-])c1ccc(O)c(N=Cc2sc3ccccc3c2O)c1 | nt | -7 | -125 | 124* | 2
C[C@H](NC(=O)c1ncn2c1C(=O)N[C@@H](C)C2)C(=O)OC(C)(C)C | -10 | nt | nt | nt | -4
CN(C)c1ccc(C(O)Cc2nc3ccccc3n2C)cc1 (configuration not stated) | nt | -1 | -13 | 13 | 120*
O=C(COC(=O)/C=C/c1cccc(F)c1)NC(=O)NCc1ccccc1 | -12 | 0 | -4 | 4 | 12
CCN(CC)C(=O)/C(=C/c1cn(S(=O)(=O)N(C)C)c2ccccc12)NC(=O)c1ccc(OC)cc1 | 5 | 1 | -88 | 88* | -13
COc1ccc(NC(=O)N(C)[C@H]2C[C@H]3c4[nH]c5ccc(-c6ccc(OC)cc6)cc5c4CCN3C[C@H]2[C@H](C)O)cc1 | 34 | nt | nt | nt | nt
O=C(NC1CCCC1)c1ccc2c(c1)N(Cc1ccc(F)cc1)CCS2 | nt | -1 | -38 | 38 | 1
COc1cccc(CNC(=O)Cc2csc(NC(=O)Nc3ccccc3OC)n2)c1 | 0 | 0 | -78 | 78* | -2
Cc1ccc2c(COC(=O)c3ccccc3OC(F)F)cc(=O)oc2c1 | nt | 1 | nt | nt | 52*
Cc1cc(NC(=O)CSc2nc3c(sc4ccccc43)c(=O)n2CCc2ccccc2)n[nH]1 | 1 | 0 | -15 | 15 | 8
CCNC(=O)c1cccc(NC(=O)c2cc(C3CC3)nc3c2cnn3C(C)C)c1 | 13 | nt | -75 | 75* | -14
COc1ccc(Br)cc1/C=C/C(=O)c1ccc(NC(C)=O)cc1 | nt | -1 | -77 | 76* | 0
SMILES | TAG inh | A1 inh | SR-BI uptake up | SR-BI HDL uptake | Vif inh
COc1ccc(OC)c2[nH]c(C(=O)N/N=C/c3ccccc3O)cc12 | nt | 0 | -124 | 124* | -2
Oc1ccccc1/C=N/NC(=S)NC1CC2CCC1C2 (configuration not stated) | -4 | -1 | -76 | 76* | 0
CCN(CC)c1ccc(NC(=O)/C=C/c2cc(Br)ccc2OC)cc1 | 40 | 0 | -80 | 80* | -6
COc1ccc(NC(=O)c2cc3ccccc3cc2OC)cc1 | nt | 0 | -50 | 50 | -4
COc1ccc(NC(=O)COC(=O)Cc2c[nH]c3ccccc23)cc1Cl | -7 | 2 | 16 | -16 | 55*
Cc1cc(-c2ccccc2)nc(N/N=C/c2ccccc2)n1 | nt | -3 | -72 | 72* | 0
Nc1c(-c2ccc(Cl)cc2)cnn1-c1cccc(C(F)(F)F)c1 | 0 | 1 | -77 | 77* | -16
COc1cc(CC(=O)N2CCN(C(=O)C3CCCO3)CC2)cc(OC)c1OC (configuration not stated) | 11 | 1 | -12 | 12 | 6
COc1ccc(/C=C/C(=O)Nc2cccc(S(=O)(=O)N3CCOCC3)c2)cc1OC | 17 | nt | -67 | 67 | -9
CCN(CC)C(=O)C1CCCN(c2ccc([N+](=O)[O-])cc2[N+](=O)[O-])C1 (configuration not stated) | 15 | 1 | -3 | 3 | -8
C=C1[C@@H](OC(C)=O)C=C[C@@]2(C)C=CC(=O)[C@@](C)(OC(C)=O)[C@@H]2[C@@H](OC(C)=O)[C@]2(O)[C@@H](C)C(=O)O[C@H]2[C@H]1Cl | nt | nt | nt | nt | -12
CCOC(=O)c1ccc(-c2ccc3oc(-c4ccsc4)cc(=O)c3c2)cc1F | 34 | 0 | 3 | -3 | -3
Cc1cc(C)nc(NN=CC2=C(N3CCOCC3)/C(=C/c3ccc(Cl)cc3)CC2)n1 | -3 | nt | -76 | 76* | 0
CC(OC(=O)c1ccc(Cl)nc1)C(=O)NC1CCCC1 (configuration not stated) | -21 | 1 | 412* | -412 | ?
C[C@@H]1CN([C@H](C)CO)C(=O)CCCn2cc(nn2)CO[C@H]1CN(C)C(=O)Nc1cccc(Oc2ccccn2)c1 | 0 | nt | nt | nt | 14
COC(=O)c1cccc(NC(=S)Nc2ccccc2Cl)c1 | -4 | -1 | -29 | 29 | -7
C/C=C(\C)CN1CCC(n2nccc2NC(=O)CCCc2ccccc2)CC1 | -7 | 0 | 6 | -6 | -4
COc1ccc(N2C(=S)N(C(=O)c3ccccc3)C(=Nc3ccccc3)C2=Nc2ccccc2)cc1 | nt | -8 | -15 | 15 | -1
Cc1cccc(NC(=O)C(=O)NCC2CCCO2)c1 (configuration not stated) | 1 | -6 | 2 | -2 | 1
COc1ccccc1NC(=O)Nc1nc(CC(=O)NCc2c(F)cccc2F)cs1 | -6 | 0 | -72 | 72* | -3
Cc1ccc(NC(=O)/C=C/C(=O)O)c(NC(=O)c2ccccc2)c1 | nt | -1 | 8 | -8 | 53*
CC(C)(C)c1ccc(C(=O)NCCC(=O)Nc2cc(Cl)ccc2N2CCOCC2)cc1 | 57* | 0 | 5 | -5 | -1
Cc1ccc2nc(N(CCCN(C)C)C(=O)c3ccc(S(=O)(=O)N4CCc5ccccc5C4)cc3)sc2c1 | 69* | 4 | -17 | 17 | 1
S=c1nc(Cc2ccc(Cl)cc2)[nH]c2ccccc12 | nt | -1 | 7 | -7 | -9
COc1ccc(NC(=O)CN(C)C(=O)c2cccc(S(=O)(=O)N3CCCc4ccccc43)c2)cc1 | -24 | 1 | -39 | 39 | -13
CCn1nc(C)cc1C(=O)N1CCCC(C(=O)c2ccccc2SC)C1 (configuration not stated) | nt | 0 | -20 | 20 | -7
